The text below walks through data of ChEMBL document CHEMBL4732101, “Novel quinolone-based potent and selective HDAC6 inhibitors: Synthesis, molecular modeling studies and biological investigation” (Eur J Med Chem, 2021).

Active and inactive are the calls of the source. The rule behind the calls is not given here. Bounds are passed on as bounds.

The test system of data set [1] is HCT-116. Nature of the data set: Cytotoxicity against human HCT-116 cells assessed as reduction in cell viability measured after 48 hrs by MTT assay. Type of data set: functional, cell-based. As to conditions: HCT-116, 48 h. The essentials:
(§1)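 HCT-116 cells grown in DMEM with 10% FBS, 2 mM L-glutamine and antibiotics. 2.5×10^4 cells/well treated in triplicate at 50, 25, 10, 5 and 1 µM for 12, 24 or 48 h. Then MTT 0.5 mg/ml for 3 h, supernatant removed, formazan dissolved in isopropanol, absorbance read at 570 nm. IC50 derived from the concentration series.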
A general note: Tetrazolium assays rely on reduction of a dye to a coloured formazan, in cell work by metabolically active cells.

The target of data set [2] is T1, Protein deacetylase HDAC6 (Homo sapiens) (UniProt Q9UBN7).
T1 sequence (whole entry): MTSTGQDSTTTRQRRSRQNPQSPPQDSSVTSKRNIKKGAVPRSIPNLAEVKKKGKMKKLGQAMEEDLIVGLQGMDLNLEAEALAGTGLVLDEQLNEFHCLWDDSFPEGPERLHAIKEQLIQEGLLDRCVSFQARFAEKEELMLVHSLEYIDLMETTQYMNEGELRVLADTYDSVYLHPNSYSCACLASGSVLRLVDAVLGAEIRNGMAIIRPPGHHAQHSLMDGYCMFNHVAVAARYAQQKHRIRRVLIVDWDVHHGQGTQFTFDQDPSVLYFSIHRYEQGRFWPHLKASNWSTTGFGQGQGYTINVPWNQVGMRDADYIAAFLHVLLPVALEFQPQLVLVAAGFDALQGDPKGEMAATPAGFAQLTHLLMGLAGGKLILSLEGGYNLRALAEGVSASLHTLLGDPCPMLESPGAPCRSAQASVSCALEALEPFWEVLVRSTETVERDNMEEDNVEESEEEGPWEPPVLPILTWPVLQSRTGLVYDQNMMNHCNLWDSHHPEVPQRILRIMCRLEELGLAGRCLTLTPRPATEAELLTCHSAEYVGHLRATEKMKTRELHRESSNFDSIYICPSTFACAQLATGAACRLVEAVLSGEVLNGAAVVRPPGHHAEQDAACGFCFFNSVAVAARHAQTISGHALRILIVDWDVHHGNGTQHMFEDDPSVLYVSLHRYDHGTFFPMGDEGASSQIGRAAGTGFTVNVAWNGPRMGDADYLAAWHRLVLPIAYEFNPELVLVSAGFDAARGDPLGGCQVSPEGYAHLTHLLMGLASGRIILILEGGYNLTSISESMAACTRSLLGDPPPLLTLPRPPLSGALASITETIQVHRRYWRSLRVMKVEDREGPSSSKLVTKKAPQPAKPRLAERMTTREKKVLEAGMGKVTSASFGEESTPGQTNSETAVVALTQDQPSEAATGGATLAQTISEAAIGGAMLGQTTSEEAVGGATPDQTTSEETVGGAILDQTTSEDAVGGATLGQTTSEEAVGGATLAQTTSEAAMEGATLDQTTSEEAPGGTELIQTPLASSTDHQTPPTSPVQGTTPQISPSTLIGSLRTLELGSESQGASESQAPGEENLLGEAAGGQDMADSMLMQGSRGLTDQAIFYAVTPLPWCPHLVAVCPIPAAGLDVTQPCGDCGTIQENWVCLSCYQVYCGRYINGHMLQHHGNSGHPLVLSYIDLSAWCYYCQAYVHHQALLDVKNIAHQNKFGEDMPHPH
The experiment in a line: Inhibition of HDAC6 in human HCT-116 cells assessed as increase in alpha-tubulin acetylation at 10 uM measured after 12 to 24 hrs by Western blot analysis relative to control. Type of data set: cell-based. As to conditions: time 12-24 hrs. An outline of the steps: (§2)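 HCT-116 or U937 cells treated at 10 µM for 12 and 24 h. […] Western blot used 40 µg total protein or 5 µg acid-extracted histone. Blots probed for cleaved PARP, acetylated tubulin, H3K9/14ac and Hsp90(AcLys294), normalized to GAPDH or H4. Compared with control cells by one-way ANOVA and Dunnett's test.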
Background: In western blotting, separated proteins are transferred to a membrane and probed.

The test system of data set [3] is U-937. Nature of the data set: Cytotoxicity against human U-937 cells assessed as reduction in cell viability measured after 48 hrs by MTT assay. Type of data set: functional, cell-based. The settings on record: U-937, 48 h. The essentials:
(§3)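 U937 cells grown in RPMI-1640 with 10% FBS, 2 mM L-glutamine and penicillin-streptomycin. 2.5×10^4 cells/well treated in triplicate at 50, 25, 10, 5 and 1 µM for 12, 24 or 48 h. MTT 0.5 mg/ml added for 3 h, plate centrifuged 5 min at 1200 rpm, crystals dissolved in isopropanol, A570 read. IC50 derived from the concentration series.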

Data set [4] is described as follows: Inhibition of HDAC1/2/3/8 in human HCT-116 cells assessed as increase in H3K9/14 acetylation at 10 uM measured after 12 to 24 hrs by Western blot analysis relative to control. The class given is cell-based. As to conditions: hct-116, 10 µM, time 12-24 hrs. An outline of the steps:
as §2

For data set [5], the system named is HCT-116. The experiment in a line: Cytotoxicity against human HCT-116 cells assessed as reduction in cell viability measured after 24 hrs by MTT assay. Type of data set: functional, cell-based. The settings on record: HCT-116, 24 h. An outline of the steps:
as §1

Data set [6] addresses T2, Protein deacetylase HDAC6 (Homo sapiens, UniProt Q9UBN7).
T2 sequence (Q9UBN7 whole entry): T1 sequence (whole entry)
The experiment in a line: Inhibition of recombinant human full length N-terminal GST-tagged HDAC6 expressed in baculovirus infected Sf9 cells using Z-(Ac)Lys-AMC as substrate measured after 90 mins by fluorescence assay.

Data set [7] addresses T1, Protein deacetylase HDAC6 (Homo sapiens). The experiment in a line: Inhibition of HDAC6 in human U-937 cells assessed as increase in Hsp90(AcLys294) acetylation at 10 uM measured after 12 to 24 hrs by Western blot analysis. The class given is cell-based. The settings on record: time 12-24 hrs. An outline of the steps:
as §2

The subject of data set [8] is HCT-116. The experiment in a line: Cytotoxicity against human HCT-116 cells assessed as cell viability at 50 uM measured after 48 hrs by MTT assay relative to control. As to conditions: read-out: Activity. The class given is functional. An outline of the steps: as §1
Data set [9] can be described thus: Inhibition of HDAC1/2/3/8 in human U-937 cells assessed as increase in H3K9/14 acetylation at 10 uM measured after 12 to 24 hrs by Western blot analysis. The class given is cell-based. As to conditions: u-937, 10 µM, time 12-24 hrs. An outline of the steps:
as §2

The target in data set [10] is T1, Protein deacetylase HDAC6 (Homo sapiens). Nature of the data set: Inhibition of HDAC6 in human U-937 cells assessed as increase in alpha-tubulin acetylation at 10 uM measured after 12 to 24 hrs by Western blot analysis relative to control. The class given is cell-based. As to conditions: time 12-24 hrs. An outline of the steps: as §2
For data set [11] the target is unchanged. Nature of the data set: Inhibition of HDAC6 in human HCT-116 cells assessed as increase in Hsp90(AcLys294) acetylation at 10 uM measured after 12 to 24 hrs by Western blot analysis. Type of data set: cell-based. The settings on record: time 12-24 hrs. The essentials:
as §2

Data set [12] addresses Histone deacetylase 1 (Homo sapiens, UniProt Q13547). The experiment in a line: Inhibition of recombinant human C-terminal FLAG/His-tagged HDAC1 (1 to 482 residues) expressed in Sf9 insect cells using Z-(Ac)Lys-AMC as substrate measured after 90 mins by fluorescence assay. An outline of the steps: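 Incubated with inhibitor in DMSO and fluorogenic substrate Z-(Ac)Lys-AMC (126 µM, as added) for 90 min at 37 °C. Stopped with trichostatin A plus trypsin for 30 min at 37 °C; fluorescence read at ex 390/em 460 nm.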

The subject of data set [13] is U-937. Nature of the data set: Cytotoxicity against human U-937 cells assessed as reduction in cell proliferation at 50 uM measured after 48 hrs by MTT assay relative to control. Also on record: scale not given: the % may be the effect or the level left. Type of data set: functional. An outline of the steps: as §3
The test system of data set [14] is HCT-116. Nature of the data set: Cytotoxicity against human HCT-116 cells assessed as reduction in cell proliferation at 25 uM measured after 48 hrs by MTT assay relative to control. Also noted: scale not given: the % may be the effect or the level left. As to conditions: time 12 hrs, in the assay text read “after 12 hrs” for “after 48 hrs”. The class given is functional. An outline of the steps: as §1

Data set [15] deals with HCT-116. The experiment in a line: Induction of apoptosis in human HCT-116 cells assessed as increase in PARP cleavage at 10 uM measured after 24 hrs by Western blot analysis. The class given is functional, cell-based. The essentials: as §2
Data set [16] has as its target T3, Histone deacetylase 8 (Homo sapiens, UniProt Q9BY41).
T3 sequence (Q9BY41 whole entry): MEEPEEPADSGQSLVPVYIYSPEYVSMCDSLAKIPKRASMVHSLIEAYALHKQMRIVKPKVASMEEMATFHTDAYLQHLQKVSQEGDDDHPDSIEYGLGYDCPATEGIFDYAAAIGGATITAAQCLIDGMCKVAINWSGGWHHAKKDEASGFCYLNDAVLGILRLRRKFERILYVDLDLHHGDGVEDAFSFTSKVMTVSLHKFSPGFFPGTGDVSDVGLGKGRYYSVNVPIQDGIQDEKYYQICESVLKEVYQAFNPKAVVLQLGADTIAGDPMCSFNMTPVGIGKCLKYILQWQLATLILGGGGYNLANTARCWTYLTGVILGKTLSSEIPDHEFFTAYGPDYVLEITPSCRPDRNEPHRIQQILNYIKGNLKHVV
The experiment in a line: Inhibition of recombinant human HDAC8 using Fluor-de-Lys as substrate measured after 1 hr by fluorescence assay.

Data set [17] is described as follows: Cytotoxicity against human PBMC cells assessed as reduction in cell viability at 45 uM measured after 24 to 48 hrs by GUAVA easyCyte cytometric method. Type of data set: cell-based. As to conditions: time 24-48 hrs. An outline of the steps: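 PBMCs seeded at 1.5 x10^6/mL in complete medium and exposed to 15, 45 or 90 µM test compound, or DMSO vehicle, for 24 h and 48 h. Percentage of viable cells determined by flow cytometry with ViaCount reagent.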

For data set [18], the system named is HCT-116. Nature of the data set: Cytotoxicity against human HCT-116 cells assessed as reduction in cell proliferation at 10 uM measured after 48 hrs by MTT assay relative to control. Also on record: scale not given: the % may be the effect or the level left. The class given is functional. An outline of the steps: as §1
In data set [19] the test system is HCT-116. Nature of the data set: Cytotoxicity against human HCT-116 cells assessed as reduction in cell proliferation at 10 uM measured after 24 hrs by MTT assay relative to control. The class given is functional. Also noted: scale not given: the % may be the effect or the level left. An outline of the steps: as §1
Data set [20] has as its system U-937. The experiment in a line: Induction of apoptosis in human U-937 cells assessed as increase in PARP cleavage at 10 uM measured after 24 hrs by Western blot analysis. Type of data set: functional, cell-based. The essentials: as §2
The test system of data set [21] is HCT-116. Nature of the data set: Cytotoxicity against human HCT-116 cells assessed as reduction in cell viability measured after 12 hrs by MTT assay. The class given is functional, cell-based. The settings on record: HCT-116, 12 h. The essentials: as §1

Chain of Histone deacetylase 1 (Q13547 whole entry, the tested form may be a part): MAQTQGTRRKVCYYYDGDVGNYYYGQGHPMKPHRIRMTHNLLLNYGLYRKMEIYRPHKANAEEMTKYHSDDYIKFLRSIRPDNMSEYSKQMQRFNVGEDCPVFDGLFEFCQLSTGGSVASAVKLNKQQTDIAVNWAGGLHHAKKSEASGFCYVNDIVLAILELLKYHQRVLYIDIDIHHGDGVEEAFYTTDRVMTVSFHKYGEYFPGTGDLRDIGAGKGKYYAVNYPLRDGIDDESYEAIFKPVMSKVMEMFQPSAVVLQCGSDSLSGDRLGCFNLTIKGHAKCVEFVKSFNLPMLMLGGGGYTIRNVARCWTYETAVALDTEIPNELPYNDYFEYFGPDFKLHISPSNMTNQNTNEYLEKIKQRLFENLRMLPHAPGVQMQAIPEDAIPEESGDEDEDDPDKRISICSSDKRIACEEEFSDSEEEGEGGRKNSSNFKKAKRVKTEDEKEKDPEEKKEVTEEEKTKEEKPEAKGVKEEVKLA

Broadly, the IC50 is the point on the concentration scale where inhibition reaches its midpoint. As to `O=C(NO)c1ccc(COc2c(-c3ccccc3)c3ccccc3[nH]c2=O)cc1`, the IC50 in [1] turned out to be 15 µM; in [3], 27.9 µM; in data set [5], 33.4 µM; in [6] it was 0.147 µM; in [12], 6.6 µM. Besides, the fold change (FC) was greater than 9 in data set [2], 2 in data set [4] and greater than 9 in data set [10]. Further, the inhibition entry in data set [7] and in data set [11] was “Active” each time. The viability at 50 µM in [8] is 10%. Moreover, the “inhibition (INH)” value in [9] is listed as “Active”. In addition, the Activity in [13] turned out to be 60%.

As to `CCN(CC)Cc1ccc(Cn2c(=O)c(OCc3ccc(C(=O)NO)cc3)c(-c3ccccc3)c3ccccc32)cc1`, the IC50 in [1] was found to be 3.6 µM; in [3], 40.6 µM; in data set [5] it was 11.6 µM; in data set [16] it was 0.55 µM; in [21], 13.5 µM. In addition, the results for the fold change (FC) in [2], in data set [4] and in [10] were greater than 9, 2 and greater than 9, respectively. The Activity in [14] is recorded as 80%; in data set [17], “Toxic”; in data set [18], 90%; in [19] it was 50%; in data set [13], 60%. Besides, the inhibition entry in data set [7] is “inactive”. The “inhibition (INH)” value in data set [9] is recorded as “Active”. Besides, the result in data set [15] and in [20] was Active. In addition, the Kapp in [16] (human, 1 h) worked out at 0.36 µM. Besides, in data set [11], the inhibition entry was “Active”.
